From ChEMBL document CHEMBL3526048, “In vitro metabolism of rivoglitazone, a novel peroxisome proliferator-activated receptor γ agonist, in rat, monkey, and human liver microsomes and freshly isolated hepatocytes” (Drug Metab Dispos, 2011)

Columns and labels:
[1] = Retention time of the compound by LC-MS/MS analysis; assay type: physicochemical
Procedure, shortened: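 LC-MS/MS used a YMC-Pack ODS-A column (1.5 × 150 mm, 5 μm) at 30°C, 0.1 ml/min. Mobile phase was water and acetonitrile, each with 0.01% TFA. Gradient: 12→60% B over 30 min, →90% B over 5 min, hold 5 min. Detection was UV 220 nm with positive ESI Q-TOF (capillary 3300 V, cone 45 V), collision energy 20 eV and xenon as collision gas.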

Hepatocyte [2] = assay: Drug level in rat hepatocytes treated with [14C]-rivoglitazone at 30 uM after 3 hrs by radio-HPLC/LC-MS/MS analysis; assay type: ADME, cell-based
[3] = Drug level in monkey hepatocytes treated with [14C]-rivoglitazone at 30 uM after 3 hrs by radio-HPLC/LC-MS/MS analysis; settings: cynomolgus monkey
Hepatocyte [4] = assay: Drug level in human hepatocytes treated with [14C]-rivoglitazone at 30 uM after 3 hrs by radio-HPLC/LC-MS/MS analysis; assay type: ADME, cell-based
Procedure, shortened: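 Freshly isolated hepatocytes were suspended in HBSS at 2×10^6 viable cells/ml; trypan-blue viability was rat 88%, monkey 91 and 94%, human 66, 73 and 81%. Donors were rat (7 weeks, 170 g) and two male cynomolgus monkeys. Cells were incubated with [¹⁴C]rivoglitazone (30 μM) for 3 h at 37°C under 95% O₂/5% CO₂. Acetonitrile stop, sonication, samples pooled per species, supernatant analysed by radio-HPLC and LC-MS.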

[5] = Drug level in cynomolgus monkey liver microsomes treated with [14C]-rivoglitazone at 20 uM after 2 to 4 hrs by radio-HPLC/LC-MS/MS analysis in presence of NADPH-generating system/SAM and UDPGA/SAM; assay type: ADME, Macaca fascicularis
Liver microsome [6] = assay: Drug level in Sprague-Dawley rat liver microsomes treated with [14C]-rivoglitazone at 20 uM after 2 to 4 hrs by radio-HPLC/LC-MS/MS analysis in presence of NADPH-generating system/SAM and UDPGA/SAM; assay type: ADME
Liver microsome [7] = assay: Drug level in human liver microsomes treated with [14C]-rivoglitazone at 20 uM after 2 to 4 hrs by radio-HPLC/LC-MS/MS analysis in presence of NADPH-generating system/SAM and UDPGA/SAM; assay type: ADME
Hepatocyte [8] = assay: Drug level in rat hepatocytes treated with [14C]-rivoglitazone at 30 uM after 3 hrs by radio-HPLC/LC-MS/MS analysis in presence of NADPH-generating system/SAM; assay type: ADME, cell-based
Hepatocyte [9] = assay: Drug level in human hepatocytes treated with [14C]-rivoglitazone at 30 uM after 3 hrs by radio-HPLC/LC-MS/MS analysis in presence of NADPH-generating system/SAM; assay type: ADME, cell-based
Liver microsome [10] = assay: Drug level in Sprague-Dawley rat liver microsomes treated with [14C]-rivoglitazone at 20 uM after 2 hrs by radio-HPLC/LC-MS/MS analysis in presence of NADPH-generating system/SAM; assay type: ADME
Procedure, shortened: (§1)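 Pooled male liver microsomes (1 mg/ml protein; rat from 94 Sprague-Dawley, monkey from 8 cynomolgus, human from 23 donors) were incubated with [¹⁴C]rivoglitazone (20 μM). Buffer: 10 mM potassium phosphate (pH 7.4). Cofactors: NADPH-generating system (2 mM NADP⁺, 20 mM G6P, 2 U/ml G6PDH, 10 mM MgCl₂), with or without 2 mM SAM. Incubation 2 h at 37°C with shaking; controls lacked NADPH system and SAM alone. Acetonitrile stop, radio-HPLC plus LC-MS.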

Liver microsome [11] = assay: Drug level in human liver microsomes treated with [14C]-rivoglitazone at 20 uM after 2 hrs by radio-HPLC/LC-MS/MS analysis in presence of NADPH-generating system/SAM; assay type: ADME; procedure, shortened: as §1
[12] = test system: Hepatocyte (Macaca fascicularis); assay: Drug level in monkey hepatocytes treated with [14C]-rivoglitazone at 30 uM after 3 hrs by radio-HPLC/LC-MS/MS analysis in presence of NADPH-generating system/SAM; settings: cynomolgus monkey
[13] = Drug level in cynomolgus monkey liver microsomes treated with [14C]-rivoglitazone at 20 uM after 2 hrs by radio-HPLC/LC-MS/MS analysis in presence of NADPH-generating system/SAM; assay type: ADME, Macaca fascicularis; procedure, shortened: as §1
[14] = Drug level in monkey hepatocytes treated with [14C]-rivoglitazone at 30 uM after 3 hrs by radio-HPLC/LC-MS/MS analysis in presence of UDPGA and UDPGA/SAM; settings: cynomolgus monkey
Liver microsome [15] = assay: Drug level in Sprague-Dawley rat liver microsomes treated with [14C]-rivoglitazone at 20 uM after 4 hrs by radio-HPLC/LC-MS/MS analysis in presence of UDPGA and UDPGA/SAM; assay type: ADME
Procedure, shortened: (§2)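 Pooled male liver microsomes (1 mg/ml; rat from 94 Sprague-Dawley, monkey from 8 cynomolgus, human from 23 donors) were pretreated with alamethicin (50 μg/mg protein, 15 min, ice). Incubation with [¹⁴C]rivoglitazone (20 μM) in 100 mM Tris-HCl (pH 7.5), 10 mM MgCl₂, 5 mM UDPGA, with or without 2 mM SAM, 4 h at 37°C. Controls lacked UDPGA and SAM alone. Radio-HPLC and LC-MS analysis.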

Hepatocyte [16] = assay: Drug level in human hepatocytes treated with [14C]-rivoglitazone at 30 uM after 3 hrs by radio-HPLC/LC-MS/MS analysis in presence of UDPGA and UDPGA/SAM; assay type: ADME, cell-based
Hepatocyte [17] = assay: Drug level in rat hepatocytes treated with [14C]-rivoglitazone at 30 uM after 3 hrs by radio-HPLC/LC-MS/MS analysis in presence of UDPGA and UDPGA/SAM; assay type: ADME, cell-based
[18] = target: T1, UDP-glucuronosyltransferase 1A3 (Homo sapiens, UniProt P35503); assay: Activity of human UGT1A3 expressed in microsomes isolated from baculovirus infected insect cell assessed as enzyme-mediated compound formation treated with [14C]-rivoglitazone at 20 uM after 4 hrs by radio-HPLC/LC-MS/MS analysis in presence of NADPH-generating system/SAM; assay type: ADME
T1 sequence (P35503 whole entry): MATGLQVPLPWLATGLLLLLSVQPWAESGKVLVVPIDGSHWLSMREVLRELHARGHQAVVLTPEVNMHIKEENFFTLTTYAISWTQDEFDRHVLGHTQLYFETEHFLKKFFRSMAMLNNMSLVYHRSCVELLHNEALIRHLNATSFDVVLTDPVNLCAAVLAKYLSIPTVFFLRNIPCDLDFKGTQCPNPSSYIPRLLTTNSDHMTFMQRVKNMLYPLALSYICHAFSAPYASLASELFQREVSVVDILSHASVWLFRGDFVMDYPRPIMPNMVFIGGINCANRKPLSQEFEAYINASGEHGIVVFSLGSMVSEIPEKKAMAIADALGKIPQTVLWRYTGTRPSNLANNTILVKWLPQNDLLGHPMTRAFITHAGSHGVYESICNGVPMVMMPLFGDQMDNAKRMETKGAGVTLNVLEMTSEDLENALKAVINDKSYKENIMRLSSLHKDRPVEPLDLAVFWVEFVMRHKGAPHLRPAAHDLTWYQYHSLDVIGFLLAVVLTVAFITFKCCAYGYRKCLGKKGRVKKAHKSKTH

[19] = Drug level in cynomolgus monkey liver microsomes treated with [14C]-rivoglitazone at 20 uM after 4 hrs by radio-HPLC/LC-MS/MS analysis in presence of UDPGA and UDPGA/SAM; assay type: ADME, Macaca fascicularis; procedure, shortened: as §2
[20] = target: T2, UDP-glucuronosyltransferase 2B7 (Homo sapiens, UniProt P16662); assay: Activity of human UGT2B7 expressed in microsomes isolated from baculovirus infected insect cell assessed as enzyme-mediated compound formation treated with [14C]-rivoglitazone at 20 uM after 4 hrs by radio-HPLC/LC-MS/MS analysis in presence of NADPH-generating system/SAM; assay type: ADME
T2 sequence (P16662 whole entry): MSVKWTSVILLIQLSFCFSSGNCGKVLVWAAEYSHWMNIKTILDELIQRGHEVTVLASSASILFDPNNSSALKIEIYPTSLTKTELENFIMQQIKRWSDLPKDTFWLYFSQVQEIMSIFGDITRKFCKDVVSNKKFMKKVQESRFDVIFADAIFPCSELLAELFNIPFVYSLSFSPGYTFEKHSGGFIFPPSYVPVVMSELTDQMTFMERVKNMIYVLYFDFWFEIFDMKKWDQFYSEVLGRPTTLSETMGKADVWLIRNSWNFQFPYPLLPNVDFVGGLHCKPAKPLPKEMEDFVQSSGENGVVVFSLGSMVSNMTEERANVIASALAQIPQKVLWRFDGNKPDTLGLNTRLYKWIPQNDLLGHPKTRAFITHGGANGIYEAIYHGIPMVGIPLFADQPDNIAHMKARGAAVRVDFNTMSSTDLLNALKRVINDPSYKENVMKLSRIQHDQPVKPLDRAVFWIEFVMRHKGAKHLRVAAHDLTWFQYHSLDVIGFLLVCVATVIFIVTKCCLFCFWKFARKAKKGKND

Liver microsome [21] = assay: Drug level in human liver microsomes treated with [14C]-rivoglitazone at 20 uM after 4 hrs by radio-HPLC/LC-MS/MS analysis in presence of UDPGA and UDPGA/SAM; assay type: ADME; procedure, shortened: as §2

Row | Retention_time [1] | Drug metabolism [14] | Drug metabolism (Liver microsome [15]) | Drug metabolism (Hepatocyte [16]) | Drug metabolism (Hepatocyte [17]) | Drug metabolism [18] | Drug metabolism [19] | Drug metabolism [20] | Drug metabolism (Liver microsome [21]) | further results | SMILES
1 | 18.9 min | – | – | – | – | – | – | – | – | Drug metabolism (Hepatocyte [2]): metabolite_detected; Drug metabolism [3]: metabolite_detected; Drug metabolism (Hepatocyte [4]): metabolite_detected | Cn1c(COc2ccc(CC3SC(=O)NC3=O)cc2)nc2ccc(OS(=O)(=O)O)cc21 (stereo not drawn)
2 | 24.2 min | – | – | – | – | – | – | – | – | Drug metabolism [5]: metabolite_detected; Drug metabolism (Liver microsome [6]): metabolite_detected; Drug metabolism (Liver microsome [7]): metabolite_detected | COc1ccc2nc(COc3ccc(CC(SC)C(=O)O)cc3)n(C)c2c1 (stereo not drawn)
3 | 20.4 min | – | – | – | – | – | – | – | – | Drug metabolism (Hepatocyte [8]): metabolite_detected; Drug metabolism (Hepatocyte [9]): metabolite_detected; Drug metabolism (Liver microsome [10]): metabolite_detected; Drug metabolism (Liver microsome [11]): metabolite_detected; Drug metabolism [12]: metabolite_detected; Drug metabolism [13]: metabolite_detected | COc1ccc2nc(COc3ccc(CC(SC)C(N)=O)cc3)n(C)c2c1 (stereo not drawn)
4 | 17.3 min | metabolite_detected | metabolite_detected | metabolite_detected | metabolite_detected | metabolite_detected | metabolite_detected | metabolite_detected | metabolite_detected | – | COc1ccc2nc(COc3ccc(CC(SC(=O)N[C@@H]4O[C@H](C(=O)O)[C@@H](O)[C@H](O)[C@H]4O)C(=O)O)cc3)n(C)c2c1 (stereo partly drawn)
5 | 19.8 min | metabolite_detected | metabolite_detected | metabolite_detected | metabolite_detected | metabolite_detected | metabolite_detected | metabolite_detected | metabolite_detected | – | COc1ccc2nc(COc3ccc(CC4SC(=O)N([C@@H]5O[C@H](C(=O)O)[C@@H](O)[C@H](O)[C@H]5O)C4=O)cc3)n(C)c2c1 (stereo partly drawn)
